Laboratory results: ChEMBL document CHEMBL2434951, “Synthesis and antimicrobial activity of polyhalobenzonitrile quinazolin-4(3H)-one derivatives” (2013)
Values after ≈ are worked out from the molar mass of the structure shown. Active and inactive are the calls of the source. No cut-off for these calls is given here.

What was measured:
Type in all cases: functional
Bacillus cereus [1] = assay: Antibacterial activity against Bacillus cereus ATCC 14579 assessed as growth inhibition after 24 hrs by liquid dilution method
How it was run: (§1)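 Liquid (tube) dilution. Compounds and positive controls in DMSO at 11 concentrations from 0.98 upward. Each tube held 1 mL compound solution plus bacterial or fungal inoculum and sterile water. Incubated 24 h, then checked for turbidity; MIC is the lowest concentration without growth. Chlorothalonil, norfloxacin and fluconazole as standards.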

Bacillus cereus [2] = assay: Antibacterial activity against Bacillus cereus ATCC 14579 assessed as growth inhibition at 1000 ug/mL after 24 hrs by disk diffusion assay; details: for zone of inhibition at 1000 µg/mL: ATCC 14579, 24 h, read-out: DIZ
How it was run: (§2)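 Disk diffusion on nutrient agar, inoculum spread evenly. Disks of 6 mm Whatman No. 1 paper, dry-heat sterilized at 121 °C for 1 h, soaked in test compound at 1000 (micro)g/mL. Norfloxacin and chlorothalonil disks as positive controls, DMSO disks as negative control. Plates incubated 24 h at 37 °C. Inhibition zone diameter measured in mm.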

Pseudomonas aeruginosa [3] = assay: Antibacterial activity against Pseudomonas aeruginosa ATCC 15442 assessed as growth inhibition at 1000 ug/mL after 24 hrs by disk diffusion assay; details: for zone of inhibition at 1000 µg/mL: ATCC 15442, 24 h, read-out: DIZ; how it was run: as §2
Escherichia coli [4] = assay: Antibacterial activity against Escherichia coli ATCC 8099 assessed as growth inhibition at 1000 ug/mL after 24 hrs by disk diffusion assay; details: for zone of inhibition at 1000 µg/mL: ATCC 8099, 24 h, read-out: DIZ; how it was run: as §2
Pseudomonas aeruginosa [5] = assay: Antibacterial activity against Pseudomonas aeruginosa ATCC 15442 assessed as growth inhibition after 24 hrs by liquid dilution method; how it was run: as §1
Candida albicans = assay: Antifungal activity against Candida albicans ATCC 10231 assessed as growth inhibition at 1000 ug/mL after 24 hrs by disk diffusion assay; details: for zone of inhibition at 1000 µg/mL: ATCC 10231, 24 h, read-out: DIZ; how it was run: as §2
Escherichia coli [6] = assay: Antibacterial activity against Escherichia coli ATCC 8099 assessed as growth inhibition after 24 hrs by liquid dilution method; how it was run: as §1
Staphylococcus aureus [7] = assay: Antibacterial activity against Staphylococcus aureus ATCC 6538 assessed as growth inhibition after 24 hrs by liquid dilution method; how it was run: as §1
Staphylococcus aureus [8] = assay: Antibacterial activity against Staphylococcus aureus ATCC 6538 assessed as growth inhibition at 1000 ug/mL after 24 hrs by disk diffusion assay; details: for zone of inhibition at 1000 µg/mL: ATCC 6538, 24 h, read-out: DIZ; how it was run: as §2

SMILES | MIC (Bacillus cereus [1]; ATCC 14579, 24 h) [µg/mL] | zone of inhibition at 1000 µg/mL (Bacillus cereus [2]) [mm] | zone of inhibition at 1000 µg/mL (Pseudomonas aeruginosa [3]) [mm] | zone of inhibition at 1000 µg/mL (Escherichia coli [4]) [mm] | MIC (Pseudomonas aeruginosa [5]; ATCC 15442, 24 h) [µg/mL] | zone of inhibition at 1000 µg/mL (Candida albicans) [mm] | MIC (Escherichia coli [6]; ATCC 8099, 24 h) [µg/mL] | MIC (Staphylococcus aureus [7]; ATCC 6538, 24 h) [µg/mL] | zone of inhibition at 1000 µg/mL (Staphylococcus aureus [8]) [mm] | diameter of the inhibition zone (DIZ) (Escherichia coli [4]) | diameter of the inhibition zone (DIZ) (Candida albicans) | diameter of the inhibition zone (DIZ) (Staphylococcus aureus [8]) | diameter of the inhibition zone (DIZ) (Bacillus cereus [2]) | diameter of the inhibition zone (DIZ) (Pseudomonas aeruginosa [3]) | MIC (Escherichia coli [6]) | MIC (Staphylococcus aureus [7]) | MIC (Bacillus cereus [1]) | MIC (Pseudomonas aeruginosa [5])
Cc1ccc(Nc2c(Cl)c(Cl)c(C#N)c(Cl)c2C#N)c(Nc2ccc([N+](=O)[O-])c3nc[nH]c(=O)c23)c1 | 52.1 (≈ 96.3 µM) | 10.7 | 9.5 | 9 | 417 (≈ 771 µM) | 7.5 | 417 (≈ 771 µM) | 500 (≈ 925 µM) | 9.3 |  |  |  |  |  |  |  |  | 
Nc1ccc(Nc2ccccc2)c2c(=O)[nH]cnc12 | 125 (≈ 495 µM) | 9.5 | 7 |  | 250 (≈ 991 µM) |  | 208 (≈ 826 µM) | 208 (≈ 824 µM) |  | inactive | inactive | inactive |  |  |  |  |  | 
N#Cc1c(Cl)c(Cl)c(Nc2ccc(Nc3ccc(Cl)cc3)c3c(=O)[nH]cnc23)c(C#N)c1Cl | 83.3 (≈ 161 µM) | 9 | 9.5 | 9 | 417 (≈ 807 µM) | 9.5 | 333 (≈ 646 µM) | 4.7 (≈ 9.11 µM) | 8.8 |  |  |  |  |  |  |  |  | 
CCN(CC)c1ccc(Nc2c(Cl)c(Cl)c(C#N)c(Cl)c2C#N)c2nc[nH]c(=O)c12 |  | 6 | 7.5 | 6 |  |  |  |  | 7.7 |  | inactive |  |  |  |  |  |  | 
N#Cc1c(F)c(Cl)c(Nc2ccc(Nc3ccc(Cl)cc3)c3c(=O)[nH]cnc23)c(C#N)c1F | 41.7 (≈ 86.3 µM) | 10.4 | 12 | 9 | 500 (≈ 1030 µM) | 8.5 | 208 (≈ 431 µM) | 20.8 (≈ 43 µM) | 9.7 |  |  |  |  |  |  |  |  | 
Cc1cccc(Nc2ccc(N)c3nc[nH]c(=O)c23)c1 |  |  |  | 6.5 |  |  |  |  |  |  | inactive | inactive | inactive | inactive |  |  |  | 
N#Cc1c(Cl)c(Cl)c(Nc2ccccc2Nc2ccc([N+](=O)[O-])c3nc[nH]c(=O)c23)c(C#N)c1Cl | 41.7 (≈ 79.2 µM) | 11.2 | 6.7 | 7 | 125 (≈ 237 µM) |  | 167 (≈ 316 µM) | 250 (≈ 475 µM) | 7.3 |  | inactive |  |  |  |  |  |  | 
Nc1ccc(Nc2ccc(Cl)cc2)c2c(=O)[nH]cnc12 |  |  |  |  |  |  |  |  |  | inactive | inactive | inactive | inactive | inactive |  |  |  | 
Nc1ccc(Nc2ccc(F)cc2)c2c(=O)[nH]cnc12 |  | 6 | 6 |  |  |  |  |  |  | inactive | inactive | inactive |  |  |  |  |  | 
N#Cc1c(F)c(Cl)c(Nc2ccc(Nc3ccccc3)c3c(=O)[nH]cnc23)c(C#N)c1F | 500 (≈ 1110 µM) | 6 | 9.5 |  | 500 (≈ 1110 µM) | 6 |  |  | 8.9 | inactive |  |  |  |  | inactive | inactive |  | 
Nc1ccc(Nc2cccc(Cl)c2)c2c(=O)[nH]cnc12 |  | 6 | 6.5 | 6 |  |  |  |  | 6.5 |  | inactive |  |  |  | inactive | inactive | inactive | inactive
Cc1ccc(Nc2ccc(N)c3nc[nH]c(=O)c23)cc1C |  |  |  |  |  |  |  |  | 6.5 | inactive | inactive |  | inactive | inactive |  |  |  | 
Cc1ccccc1Nc1ccc(Nc2c(Cl)c(F)c(C#N)c(F)c2C#N)c2nc[nH]c(=O)c12 | 52.1 (≈ 113 µM) | 10.8 | 9.5 | 9.7 | 208 (≈ 450 µM) | 7.5 | 208 (≈ 450 µM) | 208 (≈ 450 µM) | 10.3 |  |  |  |  |  |  |  |  | 
N#Cc1c(Cl)c(Cl)c(Nc2ccc(Nc3ccccc3)c3c(=O)[nH]cnc23)c(C#N)c1Cl | 0.5 (≈ 1.04 µM) | 11.7 | 11.3 | 11 | 83.4 (≈ 173 µM) | 10.3 | 250 (≈ 519 µM) | 125 (≈ 259 µM) | 10 |  |  |  |  |  |  |  |  | 
Cc1cc(C)cc(Nc2ccc(N)c3nc[nH]c(=O)c23)c1 |  | 6 | 6.3 |  |  |  |  |  |  | inactive | inactive | inactive |  |  |  |  |  | 
Nc1ccc(N2CCCCC2)c2c(=O)[nH]cnc12 |  |  |  | 7.8 |  |  |  |  |  |  | inactive | inactive | inactive | inactive |  |  |  | 
Cc1ccc(Nc2ccc(N)c3nc[nH]c(=O)c23)cc1 |  |  |  |  |  |  |  |  |  | inactive | inactive | inactive | inactive | inactive |  |  |  | 
Cc1ccc(N)c(Nc2ccc([N+](=O)[O-])c3nc[nH]c(=O)c23)c1 | 20.8 (≈ 66.8 µM) | 15 | 16.8 | 14.7 | 20.8 (≈ 66.8 µM) | 13.5 | 20.8 (≈ 66.8 µM) | 10.4 (≈ 33.4 µM) | 5.3 |  |  |  |  |  |  |  |  | 
Cc1cccc(Nc2ccc(Nc3c(Cl)c(F)c(C#N)c(F)c3C#N)c3nc[nH]c(=O)c23)c1 | 292 (≈ 630 µM) | 10 | 10 | 9.3 | 417 (≈ 900 µM) | 9.5 | 500 (≈ 1080 µM) | 500 (≈ 1080 µM) | 9.8 |  |  |  |  |  |  |  |  | 
CN(C)c1ccc(N)c2nc[nH]c(=O)c12 |  |  |  | 8.5 |  |  |  |  |  |  | inactive | inactive | inactive | inactive |  |  |  | 
Cc1ccc(Nc2ccc(Nc3c(Cl)c(Cl)c(C#N)c(Cl)c3C#N)c3nc[nH]c(=O)c23)cc1C | 0.8 (≈ 1.57 µM) | 11 | 9.4 | 10.8 |  | 10 | 83.3 (≈ 163 µM) | 15.6 (≈ 30.6 µM) | 8.5 |  |  |  |  |  |  |  |  | inactive
Nc1ccccc1Nc1ccc([N+](=O)[O-])c2nc[nH]c(=O)c12 |  |  |  | 7.8 |  |  |  |  |  |  | inactive | inactive | inactive | inactive |  |  |  | 
Cc1ccccc1Nc1ccc(Nc2c(Cl)c(Cl)c(C#N)c(Cl)c2C#N)c2nc[nH]c(=O)c12 | 0.5 (≈ 1.01 µM) | 10.5 | 9 | 12.5 | 83.4 (≈ 168 µM) |  | 125 (≈ 252 µM) | 52.1 (≈ 105 µM) | 10 |  | inactive |  |  |  |  |  |  | 
Cc1ccccc1Nc1ccc(N)c2nc[nH]c(=O)c12 | 167 (≈ 626 µM) | 6 | 8.5 | 9 | 417 (≈ 1560 µM) | 10 | 250 (≈ 939 µM) | 250 (≈ 939 µM) | 8 |  |  |  |  |  |  |  |  | 
Cc1ccc(Nc2ccc(Nc3c(Cl)c(Cl)c(C#N)c(Cl)c3C#N)c3nc[nH]c(=O)c23)cc1 | 0.7 (≈ 1.41 µM) | 11 | 12 | 10.5 | 52.1 (≈ 105 µM) | 9.5 | 104 (≈ 210 µM) | 10.4 (≈ 21 µM) | 9.3 |  |  |  |  |  |  |  |  | 
CCN(CC)c1ccc(N)c2nc[nH]c(=O)c12 |  | 6 | 7.5 | 6 |  |  |  |  | 7.3 |  | inactive |  |  |  |  |  |  | 
